Laboratory results as given in ChEMBL document CHEMBL1143155, “Synthesis and SAR of selective muscarinic acetylcholine receptor subtype 1 (M1 mAChR) antagonists” (Bioorg Med Chem Lett, 2008).
Residue numbers refer to the chain shown, from its start. Calls of active or inactive are those of the source. No cut-off for these calls is given here.

Legend:
Rattus norvegicus [1] = species: Rattus norvegicus; assay: Selectivity for rat muscarinic M1 receptor over rat muscarinic M3 receptor by calcium mobilization assay
Rattus norvegicus [2] = species: Rattus norvegicus; assay: Selectivity for rat muscarinic M1 receptor over rat muscarinic M4 receptor by calcium mobilization assay
Rattus norvegicus [3] = species: Rattus norvegicus; assay: Selectivity for rat muscarinic M1 receptor over rat muscarinic M5 receptor by calcium mobilization assay
[4] = target: T1, Muscarinic acetylcholine receptor M1 (Rattus norvegicus, UniProt P08482); assay: Antagonist activity at rat muscarinic M1 receptor expressed in CHO cells by calcium mobilization assay; format: functional, cell-based
T1 sequence (P08482 whole entry): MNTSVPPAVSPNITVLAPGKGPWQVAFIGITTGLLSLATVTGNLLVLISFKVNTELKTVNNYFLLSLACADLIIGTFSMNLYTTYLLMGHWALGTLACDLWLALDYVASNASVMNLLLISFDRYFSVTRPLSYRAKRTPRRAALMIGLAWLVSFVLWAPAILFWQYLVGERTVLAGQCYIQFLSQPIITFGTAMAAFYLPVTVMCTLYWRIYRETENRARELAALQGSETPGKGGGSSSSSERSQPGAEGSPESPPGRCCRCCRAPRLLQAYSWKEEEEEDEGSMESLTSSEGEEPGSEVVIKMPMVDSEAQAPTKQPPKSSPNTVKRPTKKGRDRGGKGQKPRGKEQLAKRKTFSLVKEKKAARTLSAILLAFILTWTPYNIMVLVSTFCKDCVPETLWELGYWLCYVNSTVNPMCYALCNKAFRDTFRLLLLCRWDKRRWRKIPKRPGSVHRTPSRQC

[5] = target: T2, Muscarinic acetylcholine receptor M2 (Rattus norvegicus, UniProt P10980); assay: Antagonist activity at rat muscarinic M2 receptor expressed in CHO cells by calcium mobilization assay; format: functional, cell-based
T2 sequence (P10980 whole entry): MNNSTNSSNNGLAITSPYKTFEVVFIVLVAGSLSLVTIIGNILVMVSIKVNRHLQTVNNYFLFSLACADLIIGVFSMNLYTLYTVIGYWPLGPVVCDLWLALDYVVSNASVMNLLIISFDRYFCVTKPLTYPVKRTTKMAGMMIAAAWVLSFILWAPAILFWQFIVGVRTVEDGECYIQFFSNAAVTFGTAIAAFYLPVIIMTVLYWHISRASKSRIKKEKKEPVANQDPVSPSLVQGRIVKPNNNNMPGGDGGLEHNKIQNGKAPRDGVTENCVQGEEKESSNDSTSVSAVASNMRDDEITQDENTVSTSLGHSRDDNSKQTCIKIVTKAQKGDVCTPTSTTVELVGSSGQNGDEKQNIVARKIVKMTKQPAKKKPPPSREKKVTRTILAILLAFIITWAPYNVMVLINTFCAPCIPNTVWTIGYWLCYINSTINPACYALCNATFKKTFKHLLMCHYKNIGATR

[6] = target: T3, Muscarinic acetylcholine receptor M3 (Rattus norvegicus, UniProt P08483); assay: Antagonist activity at rat muscarinic M3 receptor expressed in CHO cells by calcium mobilization assay; format: functional, cell-based
T3 sequence (P08483 whole entry): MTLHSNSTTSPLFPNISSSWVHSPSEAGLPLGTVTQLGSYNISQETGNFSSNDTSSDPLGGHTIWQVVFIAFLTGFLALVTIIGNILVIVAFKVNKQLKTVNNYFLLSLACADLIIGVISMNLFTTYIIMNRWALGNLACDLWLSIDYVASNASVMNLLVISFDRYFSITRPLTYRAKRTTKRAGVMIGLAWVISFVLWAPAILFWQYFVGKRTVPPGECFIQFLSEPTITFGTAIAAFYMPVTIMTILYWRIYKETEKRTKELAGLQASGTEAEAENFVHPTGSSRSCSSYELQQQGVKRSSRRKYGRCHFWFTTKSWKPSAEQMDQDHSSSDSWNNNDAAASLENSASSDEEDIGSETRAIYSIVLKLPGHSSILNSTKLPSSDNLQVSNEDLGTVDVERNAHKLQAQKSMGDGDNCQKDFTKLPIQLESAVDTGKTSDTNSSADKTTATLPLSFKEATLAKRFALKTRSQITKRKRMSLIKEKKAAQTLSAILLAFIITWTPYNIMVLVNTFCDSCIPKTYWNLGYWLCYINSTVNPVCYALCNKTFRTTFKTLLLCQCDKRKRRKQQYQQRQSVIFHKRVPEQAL

[7] = target: T4, Muscarinic acetylcholine receptor M4 (Rattus norvegicus, UniProt P08485); assay: Antagonist activity at rat muscarinic M4 receptor expressed in CHO cells by calcium mobilization assay; format: functional, cell-based
T4 sequence (P08485 whole entry): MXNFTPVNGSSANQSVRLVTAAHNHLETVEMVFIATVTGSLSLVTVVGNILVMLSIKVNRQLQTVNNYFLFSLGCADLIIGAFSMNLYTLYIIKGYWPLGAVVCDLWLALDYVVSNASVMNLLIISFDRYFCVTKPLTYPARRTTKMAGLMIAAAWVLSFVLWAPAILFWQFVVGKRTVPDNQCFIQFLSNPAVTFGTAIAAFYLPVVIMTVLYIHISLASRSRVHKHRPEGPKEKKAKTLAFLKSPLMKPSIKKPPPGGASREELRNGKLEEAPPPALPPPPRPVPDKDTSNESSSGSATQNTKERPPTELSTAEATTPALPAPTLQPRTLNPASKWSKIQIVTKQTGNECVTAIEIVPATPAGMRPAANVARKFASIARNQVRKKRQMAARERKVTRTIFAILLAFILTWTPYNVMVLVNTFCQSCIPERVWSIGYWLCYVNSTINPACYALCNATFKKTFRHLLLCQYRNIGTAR

[8] = target: T5, Muscarinic acetylcholine receptor M5 (Rattus norvegicus, UniProt P08911); assay: Antagonist activity at rat muscarinic M5 receptor expressed in CHO cells by calcium mobilization assay; format: functional, cell-based
T5 sequence (P08911 whole entry): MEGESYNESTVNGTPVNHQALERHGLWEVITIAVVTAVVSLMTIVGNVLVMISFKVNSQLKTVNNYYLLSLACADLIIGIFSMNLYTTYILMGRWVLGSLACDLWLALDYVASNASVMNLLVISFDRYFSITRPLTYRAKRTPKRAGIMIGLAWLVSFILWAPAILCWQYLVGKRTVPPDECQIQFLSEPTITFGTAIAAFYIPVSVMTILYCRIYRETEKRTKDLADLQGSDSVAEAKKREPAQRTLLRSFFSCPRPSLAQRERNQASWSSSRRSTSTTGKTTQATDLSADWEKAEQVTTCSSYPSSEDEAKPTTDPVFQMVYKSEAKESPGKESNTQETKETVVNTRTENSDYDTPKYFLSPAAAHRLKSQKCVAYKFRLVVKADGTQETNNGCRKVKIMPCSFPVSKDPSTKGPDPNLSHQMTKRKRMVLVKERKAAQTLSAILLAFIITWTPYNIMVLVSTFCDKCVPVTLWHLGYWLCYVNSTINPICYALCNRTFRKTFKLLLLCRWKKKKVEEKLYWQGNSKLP

[9] = target: T6, Muscarinic acetylcholine receptor M1 (Homo sapiens) (UniProt P11229); assay: Inhibition of human muscarinic M1 receptor
T6 sequence (whole entry): T1 sequence (P08482 whole entry) with V5A, S254T, S309P, K320R, G337A, V413I

[10] = target: T1, Muscarinic acetylcholine receptor M1; assay: Displacement of [3H]NMS from rat muscarinic M1 receptor expressed in CHO cells; format: cell-based
Procedure, shortened: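 Competition binding against the orthosteric radioligand [³H]-N-methylscopolamine on rat mAChR subtypes from CHO cell lines, with atropine as positive control. Ki values are averages of three independent experiments.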

[11] = target: T2, Muscarinic acetylcholine receptor M2; assay: Displacement of [3H]NMS from rat muscarinic M2 receptor expressed in CHO cells; format: cell-based
[12] = target: T3, Muscarinic acetylcholine receptor M3; assay: Displacement of [3H]NMS from rat muscarinic M3 receptor expressed in CHO cells; format: cell-based
[13] = target: T4, Muscarinic acetylcholine receptor M4; assay: Displacement of [3H]NMS from rat muscarinic M4 receptor expressed in CHO cells; format: cell-based
[14] = target: T5, Muscarinic acetylcholine receptor M5; assay: Displacement of [3H]NMS from rat muscarinic M5 receptor expressed in CHO cells; format: cell-based

Structure (SMILES) | Ratio IC50 (Rattus norvegicus [1]) | Ratio IC50 (Rattus norvegicus [2]) | Ratio IC50 (Rattus norvegicus [3]) | IC50 [4] | IC50 [5] | IC50 [6] | IC50 [7] | IC50 [8] | Activity [9] | Ki [10] | Ki [11] | Ki [12] | Ki [13] | Ki [14]
CN1CCN(CC(=O)N2c3ccccc3C(=O)Nc3cccnc32)CC1 | 20 | 20 | 20 |  |  |  |  |  |  |  |  |  |  | 
CCCCCC(=O)Nc1ccc(N2CCN(CC)CC2)c(Cl)c1 |  |  |  | 0.49 µM | > 150 µM | > 150 µM | 7.9 µM | > 150 µM | Active |  |  |  |  | 
CCN1CCN(c2ccc(NC(=O)COc3ccccc3)cc2Cl)CC1 | > 45 | > 45 | > 45 | 3.3 µM | > 150 µM | > 150 µM | > 150 µM | > 150 µM |  |  |  |  |  | 
CCN1CCN(c2ccc(NC(=O)CC(C)(C)C)cc2Cl)CC1 |  |  |  | > 150 µM | > 150 µM | > 150 µM | > 150 µM | > 150 µM |  |  |  |  |  | 
CCN1CCN(c2ccc(NC(=O)[C@H]3C[C@@H]3c3ccccc3)cc2Cl)CC1 |  |  |  | 1.15 µM | 29 µM | 24 µM | 20 µM | 13 µM |  |  |  |  |  | 
CCN1CCN(c2ccc(NC(=O)c3ccccc3)cc2Cl)CC1 |  |  |  | 5 µM | > 150 µM | > 150 µM | 66 µM | > 150 µM |  |  |  |  |  | 
CCN1CCN(c2ccc(NC(=O)COCc3ccccc3)cc2Cl)CC1 |  |  |  | 18.8 µM | > 150 µM | > 150 µM | > 150 µM | > 150 µM |  |  |  |  |  | 
CCN1CCN(c2ccc(NC(=O)Cc3ccc(F)cc3)cc2Cl)CC1 | > 26 | > 26 | > 26 | 5.6 µM | > 150 µM | > 150 µM | > 150 µM | > 150 µM |  |  |  |  |  | 
CCCC(=O)Nc1ccc(N2CCN(CC)CC2)c(Cl)c1 |  |  |  | > 150 µM | > 150 µM | > 150 µM | > 150 µM | > 150 µM |  |  |  |  |  | 
CCN1CCN(c2ccc(NC(=O)CCc3ccccc3)cc2Cl)CC1 | 63 | 16 | 6.9 | 1.1 µM | 52 µM | 70 µM | 18 µM | 7.6 µM |  |  |  |  |  | 
CCCCOc1cccc(C(=O)Nc2ccc(N3CCN(CC)CC3)c(Cl)c2)c1 |  |  |  | 0.58 µM |  |  | 5.1 µM |  | Active |  |  |  |  | 
CCN1CCN(c2ccc(NC(=O)CCC3CCCC3)cc2Cl)CC1 | 7 | > 340 | 2.4 | 0.44 µM | 3.5 µM | 3.1 µM | > 150 µM | 1.1 µM |  | 0.0127 µM | 0.338 µM | 0.0748 µM | 0.445 µM | 0.0857 µM
CCN1CCN(c2ccc(NC(=O)C3CCCCC3)cc2Cl)CC1 | > 32 | > 32 | > 32 | 4.6 µM | > 150 µM | > 150 µM | > 150 µM | > 150 µM |  |  |  |  |  | 
